Shown are actives, neighbours in structure and some others; about 1.9% of the full set was active somewhere.
ARFGAP1 inhibitor: inhibitors of rat ARFGAP1. Arfgap1-stimulated ARF1 GTP hydrolysis, GDP FP detection. inhibition, % at 16.5 µM. Q62848. 360,000 compounds, 0.26% hits;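 active means inhibition above a per-plate limit, mean inhibition of low control wells plus 3 SD, cut at about 25% in these data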;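 further: 0% = DMSO wells with enzyme and 100% = wells lacking Arfgap1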
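material = rat Arfgap1 catalytic domain, aa 1-136 | also added = human ARF1(Δ1-17)-GTP substrate | compound dosing = one concentration, 16.5 µM, DMSO 1.26% | times = GTP hydrolysis reaction 2 h at 25 °C | measured by = FP, GDP Alexa 633 tracer displaced from anti-GDP antibody, 620/688 nm | evaluation = percent inhibition of Arfgap1-stimulated GTP hydrolysis | replication = single well per compound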
Rtt109 HAT inh: blocks Candida albicans Rtt109/Vps75 acetyltransferase activity; Q5AAJ8; purified Rtt109/Vps75, ThioGlo CoA-SH fluorescence, 4 h; inhibition, % at 34.9 µM; 330,000 compounds, 0.16% hits;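 active means inhibition of at least 50% in every replicate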
ASAP1 inh: blocks human ASAP1-stimulated Arf1 GTP hydrolysis. Q9ULH1. GDP FP detection. inhibition, % at 16.5 µM. 360,000 compounds, 0.19% hits. AID 624377; in the data active means inhibition above about 25%;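 further: 0% = vehicle with enzyme and substrate and 100% = no enzyme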
Target sequence (Q9ULH1 325-724 limits assumed): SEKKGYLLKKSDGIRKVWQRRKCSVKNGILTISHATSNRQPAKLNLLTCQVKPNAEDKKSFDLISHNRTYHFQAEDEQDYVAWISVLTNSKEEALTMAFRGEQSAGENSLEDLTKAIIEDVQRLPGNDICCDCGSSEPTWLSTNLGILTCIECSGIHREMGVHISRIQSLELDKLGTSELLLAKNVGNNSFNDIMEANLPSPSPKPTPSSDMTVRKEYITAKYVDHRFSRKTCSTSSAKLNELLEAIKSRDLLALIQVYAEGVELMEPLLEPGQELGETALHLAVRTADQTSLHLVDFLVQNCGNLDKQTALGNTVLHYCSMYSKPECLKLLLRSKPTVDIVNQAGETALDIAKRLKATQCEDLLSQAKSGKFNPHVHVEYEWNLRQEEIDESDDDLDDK
Efflux pump mplx: inhibitors of Candida antifungal efflux pumps expressed in yeast; S. cerevisiae Candida pump triplex, Nile Red efflux; inhibition, % at 10 µM; 330,000 compounds, 0.44% hits; AID 485275;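 active means plate passing quality check with inhibition over a set limit, or well fluorescence over plate mean plus 4 SD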;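 further: Nile Red retained in pooled yeast measured as flow cytometry median fluorescence; 0% = buffer negative control and 100% = Enniatin B positive control; higher means more Nile Red kept so more efflux inhibition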
FGF22 binding: FGF22 (human) thermal shift binding; Q9HCT0; recombinant FGF22 thermal shift, SYPRO orange fluorescence; percent of sucrose octasulfate shift, DMSO zero; activity (Tm shift, normalised), % at 9.99 µM; 340,000 compounds, 1.5% hits; AID 651658;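 active means mean Tm shift, scaled 0 neutral to 100 positive control, at about 1.3% or above, every replicate too, limit read from the data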
Target sequence (Q9HCT0 whole entry, looked up): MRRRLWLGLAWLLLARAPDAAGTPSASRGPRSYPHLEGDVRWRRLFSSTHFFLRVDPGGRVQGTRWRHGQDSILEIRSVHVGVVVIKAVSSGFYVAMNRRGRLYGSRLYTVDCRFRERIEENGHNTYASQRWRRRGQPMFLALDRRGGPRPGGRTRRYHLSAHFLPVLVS
* hit, by the source's call; ? = inconclusive; / = no result given.

SMILES	ARFGAP1 inhibitor	Rtt109 HAT inh	ASAP1 inh	Efflux pump mplx	FGF22 binding
COc1ccc(-c2cc3ccc(OC)cc3cn2)cc1	-5	-2	2	0	0
Cc1c(C(=O)Nc2ccc(S(=O)(=O)N(C)C3CCN(C)CC3)cc2)oc2c(Cl)cccc12	4	66*	2	0	-1
CN(CC(=O)Nc1c(Cl)cccc1Cl)C(=O)c1cccc(-n2cccc2)c1	9	3	4	0	/
CSc1ncccc1C(=O)OCC(=O)Nc1cccc(S(=O)(=O)N2CCOCC2)c1	-3	6	2	0	43*
O=C(N/N=C/C=C/c1ccccc1)c1cccc(Br)c1	-1	1	0	0	1.4*
Cc1ccc(S(=O)(=O)N(C)c2ccc(C)c([N+](=O)[O-])c2)cc1	9	5	3	0	43*
Cc1ccc(S(=O)(=O)N2CCN(C(=O)c3cccs3)CC2)c(C)c1	4	-4	7	0	/
CC(C(=O)NC(C)(C)C)N1C(=O)c2cccc3cccc(c23)C1=O (configuration not stated)	4	-7	12	0	43*
Cc1nnc(SCc2ccccc2)[nH]c1=O	6	-3	-12	0	0
CCc1nc2ccc(C(=O)N3CCN(CC)CC3)cc2nc1CC	4	0	-13	0	43*
O=C(/C=C\c1ccccc1)Nc1ccc(NC(=O)c2ccco2)cc1	-1	8	-9	0	1.5*
Nc1cc(=O)[nH]c(SCc2ccccc2)n1	-1	/	-3	/	0
CCN(CC)S(=O)(=O)c1cccc(-c2nnc(SCC(=O)NC)n2N)c1	-4	-5	-1	0	44*
CCCCN(C(=O)c1ccc2c(c1)OCO2)C1CCS(=O)(=O)C1 (configuration not stated)	10	-4	-7	0	0
CS(=O)(=O)N1CCN(C(=O)Nc2ccccc2)CC1	1	1	-4	0	43*
Cc1ccc(NC(=O)CN2C(=O)S/C(=C\c3ccc(-c4cccc(C(=O)O)c4C)o3)C2=O)cc1C	3	/	12	/	44*
C/C=C/c1ccc2c(c1)O[C@@H](CN(C)C(=O)c1cccc(F)c1)[C@H](C)CN([C@H](C)CO)S2(=O)=O	/	/	/	/	0
COc1ccc(CCC(=O)NNC(=O)c2cc(Cl)ccc2OC)cc1	5	1	0	0	/
CO[C@@H]1CN(C)C(=O)c2cc(NC(=O)C3CC3)ccc2OC[C@@H](C)N(Cc2cccnc2)C[C@@H]1C	/	/	/	/	0
NC(=O)c1cc(C(=O)c2ccccc2Cl)c[nH]1	-6	-1	6	0	43*
CN(CC(=O)Nc1ccccc1F)CC(=O)Nc1ccc(F)c(F)c1F	1	/	11	0	0
CCOC(=O)C1=C(O)/C(=C/c2ccc(OCC(=O)O)c(OC)c2)SC1=Nc1ccc(OCC)cc1	-4	7	-1	-4	0
Cc1ccc(CN2CCN(c3ncccn3)CC2)o1	2	7	6	0	0
COc1ccc(NCC(=O)Nc2ccccc2C#N)cc1Cl	-2	-2	5	0	/
O=[N+]([O-])c1cc(CN2CCN(c3ccccc3)CC2)c(O)c2ncccc12	5	3	-8	0	43*
SMILES	ARFGAP1 inhibitor	Rtt109 HAT inh	ASAP1 inh	Efflux pump mplx	FGF22 binding
O=C(Nc1ccc(O)c2c(=O)cc(-c3ccccc3Cl)oc12)c1cccc(Cl)c1	-2	5	5	/	0
CCC1CCCCN1C(=S)NC(=O)c1ccc(F)c(S(=O)(=O)N2CCOCC2)c1 (configuration not stated)	13	0	2	0	42
CCCc1cc(=O)[nH]c(SCC(=O)N2CCN(S(=O)(=O)c3ccccc3)CC2)n1	8	5	-3	0	/
Cc1cc(C)nc(NS(=O)(=O)c2ccc(NC(=O)c3ccc4c(c3)OCCO4)cc2)n1	0	-3	-4	0	43*
Cc1ccc(Nc2nc3ccccc3nc2-n2nc(C)cc2C)cc1	4	-13	0	0	0
C=CCNC(=S)N/N=C/c1cccc([N+](=O)[O-])c1	-6	4	-7	0	43*
COc1ccc(OC)c(NC(=O)C2CCN(S(=O)(=O)c3cccs3)CC2)c1	-11	10	11	0	/
CN1CCN(C(=O)c2cnn(-c3ccccc3)c2NC(=O)c2ccccc2)CC1	-5	-13	13	0	43*
C[C@H]1CN([C@@H](C)CO)C(=O)c2cccc(NS(C)(=O)=O)c2O[C@@H]1CN(C)S(=O)(=O)c1ccc(Cl)cc1	/	/	/	/	0
O=C(Nc1cc(F)cc(F)c1)c1ccc(NCCCN2CCCCCC2)c([N+](=O)[O-])c1	15	2	-1	0	43*
Cc1ccc(NC(=O)Nc2cccc([N+](=O)[O-])c2)nc1	-9	0	6	0	43*
CC(=O)c1cccc(NC(=O)CN(c2cccc(F)c2)S(C)(=O)=O)c1	7	2	12	0	/
CCOP(=O)(OCC)C(Nc1ccccc1)c1cc(OC)ccc1OC (configuration not stated)	-2	4	1	0	0
CCc1nnc(NC(=O)c2ccc(OCc3c(C)noc3C)c(OC)c2)s1	11	6	0	0	43*
Cc1ccc(CN(C(=O)c2ccccc2C)C2CCS(=O)(=O)C2)o1 (configuration not stated)	3	72*	0	0	0
CN1CCN(C(=O)C[C@@H]2CC[C@H]3[C@@H](COc4ccc(NC(=O)c5ccc(F)c(F)c5)cc4C(=O)N3C)O2)CC1	/	/	/	/	0
O=C1CSCN1c1ccc(Cl)c(Cl)c1	-1	-2	5	0	43*
CN1CCN(C(=O)C[C@@H]2CC[C@H]3[C@@H](COC[C@H](O)CN3CC3CCOCC3)O2)CC1	/	/	/	/	0
O=C(NCCc1ccccc1)c1cccnc1N1CCCCCC1	23	-9	-1	0	0
CC1CCc2c(sc(N)c2C(N)=O)C1 (configuration not stated)	-4	50*	-1	0	0
CN(C)S(=O)(=O)c1cccc(C(=O)Nc2ccccc2)c1	0	4	2	0	43*
c1ccc2c(NC3CCCC3)nnc(NC3CCCC3)c2c1	-3	4	-15	0	/
CCOC(=O)C1=C(C)NC(=S)N(C(C)=O)C1c1ccc(Cl)cc1 (configuration not stated)	-8	63*	2	0	/
CC(C)(O)C#Cc1ccc(C(=O)N2CCN(c3ccccc3)CC2)cc1	-1	?	19	0	43*
